From ChEMBL document CHEMBL1177730, “Bivalent diketopiperazine-based tropomysin receptor kinase C (TrkC) antagonists” (J Med Chem, 2010)
Active and inactive are the calls of the source. No cut-off for these calls is given here.

Assays:
[1] = biological target: NT-3 growth factor receptor (Homo sapiens) (UniProt Q16288); test: Antagonist activity at human TrkC expressed in mouse NIH/3T3 cells assessed as inhibition of NT3-induced cytoprotection at 20 uM by MTT assay relative to NT3; assay type: functional, cell-based; settings: NIH3T3
NT-3 growth factor receptor (Homo sapiens), sequence (Q16288 32-839 limits assumed): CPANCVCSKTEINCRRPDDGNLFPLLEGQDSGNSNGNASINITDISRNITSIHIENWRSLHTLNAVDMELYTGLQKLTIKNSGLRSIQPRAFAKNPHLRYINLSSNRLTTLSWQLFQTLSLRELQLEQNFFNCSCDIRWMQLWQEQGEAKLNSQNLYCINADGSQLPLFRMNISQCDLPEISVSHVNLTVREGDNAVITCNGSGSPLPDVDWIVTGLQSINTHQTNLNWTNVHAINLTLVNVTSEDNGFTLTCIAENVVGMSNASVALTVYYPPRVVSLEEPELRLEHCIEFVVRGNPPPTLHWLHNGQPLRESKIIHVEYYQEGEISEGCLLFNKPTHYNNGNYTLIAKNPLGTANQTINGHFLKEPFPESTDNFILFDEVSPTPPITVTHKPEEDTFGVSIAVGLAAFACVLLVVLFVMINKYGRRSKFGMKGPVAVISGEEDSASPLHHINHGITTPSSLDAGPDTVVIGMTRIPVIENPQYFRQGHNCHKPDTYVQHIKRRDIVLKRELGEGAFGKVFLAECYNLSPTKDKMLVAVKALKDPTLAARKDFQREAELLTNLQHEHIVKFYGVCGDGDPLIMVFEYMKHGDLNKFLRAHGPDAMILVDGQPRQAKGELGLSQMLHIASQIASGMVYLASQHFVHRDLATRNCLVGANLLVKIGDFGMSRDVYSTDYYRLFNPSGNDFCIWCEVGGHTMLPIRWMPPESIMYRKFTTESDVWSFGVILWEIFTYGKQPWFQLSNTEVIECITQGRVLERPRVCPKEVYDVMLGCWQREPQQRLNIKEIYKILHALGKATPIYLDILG
In short: (§1)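 Survival of NIH-3T3 cells expressing TrkA, TrkC or IGF-1R was measured by MTT in serum-free medium. Medium held the matching growth factor (NGF for TrkA, NT-3 for TrkC, IGF-1 for IGF-1R) at optimal 10 nM or sub-optimal 0.2 nM, ± compound at 20 μM. Survival was expressed relative to optimal growth factor-mediated survival (100%); average ± sd.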

[2] = biological target: High affinity nerve growth factor receptor (Homo sapiens) (UniProt P04629); test: Antagonist activity at human TrkA expressed in mouse NIH/3T3 assessed as inhibition of NGF-induced cytoprotection at 20 uM by MTT assay relative to NGF; assay type: functional, cell-based; settings: NIH3T3; in short: as §1
High affinity nerve growth factor receptor (Homo sapiens), sequence (P04629 33-796 limits assumed): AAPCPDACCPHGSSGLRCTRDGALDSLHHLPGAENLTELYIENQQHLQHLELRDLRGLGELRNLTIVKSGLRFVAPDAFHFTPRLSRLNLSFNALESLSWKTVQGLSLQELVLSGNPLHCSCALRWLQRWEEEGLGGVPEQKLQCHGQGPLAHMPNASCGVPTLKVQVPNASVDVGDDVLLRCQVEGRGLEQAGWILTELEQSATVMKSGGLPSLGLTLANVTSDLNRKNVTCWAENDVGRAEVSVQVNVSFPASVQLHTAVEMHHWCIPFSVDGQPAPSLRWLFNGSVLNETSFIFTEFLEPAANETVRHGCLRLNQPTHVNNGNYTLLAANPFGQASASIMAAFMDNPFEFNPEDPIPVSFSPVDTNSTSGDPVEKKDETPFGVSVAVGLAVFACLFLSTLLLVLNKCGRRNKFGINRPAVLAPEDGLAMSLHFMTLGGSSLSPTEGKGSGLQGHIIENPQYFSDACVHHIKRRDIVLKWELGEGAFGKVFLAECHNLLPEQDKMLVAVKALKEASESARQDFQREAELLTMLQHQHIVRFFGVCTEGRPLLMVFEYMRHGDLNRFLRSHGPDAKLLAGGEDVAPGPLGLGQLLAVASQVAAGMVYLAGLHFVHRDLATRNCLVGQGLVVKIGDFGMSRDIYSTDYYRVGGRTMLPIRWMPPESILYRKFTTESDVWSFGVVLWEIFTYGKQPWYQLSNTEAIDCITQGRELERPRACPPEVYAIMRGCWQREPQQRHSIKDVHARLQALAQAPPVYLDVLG

[3] = biological target: Insulin-like growth factor 1 receptor (Homo sapiens) (UniProt P08069); test: Antagonist activity at human IGF1R expressed in mouse NIH/3T3 cells assessed as inhibition of IGF-induced cytoprotection at 20 uM by MTT assay relative to IGF; assay type: functional, cell-based; settings: NIH3T3; in short: as §1
Insulin-like growth factor 1 receptor (Homo sapiens), sequence (P08069 31-736 limits assumed): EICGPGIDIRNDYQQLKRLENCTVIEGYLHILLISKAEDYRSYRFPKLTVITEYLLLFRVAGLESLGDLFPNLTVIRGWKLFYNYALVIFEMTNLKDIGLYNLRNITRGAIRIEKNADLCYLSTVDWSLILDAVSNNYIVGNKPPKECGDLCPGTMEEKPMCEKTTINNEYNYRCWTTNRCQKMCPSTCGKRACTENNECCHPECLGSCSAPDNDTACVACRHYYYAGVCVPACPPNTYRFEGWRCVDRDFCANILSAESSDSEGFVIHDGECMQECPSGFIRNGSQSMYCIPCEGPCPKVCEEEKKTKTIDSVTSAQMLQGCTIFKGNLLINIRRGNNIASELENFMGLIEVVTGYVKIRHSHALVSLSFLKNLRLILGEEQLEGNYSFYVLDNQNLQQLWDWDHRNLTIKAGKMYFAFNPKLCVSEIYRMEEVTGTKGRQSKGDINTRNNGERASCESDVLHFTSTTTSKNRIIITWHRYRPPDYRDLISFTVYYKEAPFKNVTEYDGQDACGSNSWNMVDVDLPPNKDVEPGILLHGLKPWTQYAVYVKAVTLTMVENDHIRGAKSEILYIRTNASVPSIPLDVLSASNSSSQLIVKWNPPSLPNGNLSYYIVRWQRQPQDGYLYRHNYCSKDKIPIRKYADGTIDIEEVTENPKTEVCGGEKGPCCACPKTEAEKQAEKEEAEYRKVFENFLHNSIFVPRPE
Insulin-like growth factor 1 receptor (Homo sapiens), sequence (P08069 741-1367 limits assumed): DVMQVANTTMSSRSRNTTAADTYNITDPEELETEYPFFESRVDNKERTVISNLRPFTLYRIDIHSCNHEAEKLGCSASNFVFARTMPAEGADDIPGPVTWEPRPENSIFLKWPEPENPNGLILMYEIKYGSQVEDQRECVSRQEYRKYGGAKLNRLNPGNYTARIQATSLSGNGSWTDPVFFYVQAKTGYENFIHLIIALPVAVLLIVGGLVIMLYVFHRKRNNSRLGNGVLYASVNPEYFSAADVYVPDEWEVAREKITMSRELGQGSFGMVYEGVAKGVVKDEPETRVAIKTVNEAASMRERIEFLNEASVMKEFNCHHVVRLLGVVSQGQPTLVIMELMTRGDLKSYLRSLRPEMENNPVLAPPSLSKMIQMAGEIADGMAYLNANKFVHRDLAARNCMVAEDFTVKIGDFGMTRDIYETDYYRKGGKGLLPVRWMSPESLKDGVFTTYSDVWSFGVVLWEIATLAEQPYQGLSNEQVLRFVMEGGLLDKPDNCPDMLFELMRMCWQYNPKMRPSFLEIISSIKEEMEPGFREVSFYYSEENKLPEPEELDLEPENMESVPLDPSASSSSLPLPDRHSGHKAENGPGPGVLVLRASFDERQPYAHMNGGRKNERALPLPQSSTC

NIH3T3 = test: Cytotoxicity against mouse NIH/3T3 cells by MTT assay; assay type: cell-based
[4] = biological target: NT-3 growth factor receptor (Homo sapiens) (UniProt Q16288); test: Antagonist activity at human TrkC expressed in mouse NIH/3T3 cells assessed as decrease in NT3-induced TrkC-pTyr level at 20 uM after 20 mins by Western blotting; assay type: functional, cell-based; design: scale not given: the % may be the effect or the level left; settings: NIH3T3
In short: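 NIH3T3-TrkC cells were exposed to NT-3 (2 nM) ± compound (20 μM) for 20 min. Detergent lysates were Western blotted with anti-pTyr mAb 4G10 and anti-phospho-MAPK, then re-blotted for actin to normalise loading. Bands were quantified by densitometry.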

[5] = biological target: High affinity nerve growth factor receptor (Homo sapiens) (UniProt P04629); test: Antagonist activity at human TrkA expressed in mouse NIH/3T3 cells assessed as decrease in NGF-induced tyrosin phosphorylation at 20 uM after 20 mins by Western blotting; assay type: functional, cell-based; settings: NIH3T3
[6] = biological target: Insulin-like growth factor 1 receptor (Homo sapiens) (UniProt P08069); test: Antagonist activity at human IGF1R expressed in mouse NIH/3T3 cells assessed as decrease in IGF-induced tyrosin phosphorylation at 20 uM after 20 mins by Western blotting; assay type: functional, cell-based; settings: NIH3T3
[7] = biological target: NT-3 growth factor receptor (Homo sapiens) (UniProt Q16288); test: Binding affinity at human TrkC expressed in mouse NIH/3T3 cells by FACS analysis; assay type: cell-based; settings: NIH3T3
In short: (§2)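 Stably transfected NIH-3T3 cells expressing the indicated receptor were incubated at 4 °C with biotin-tagged ligand (50 μM), then with fluorescein-avidin. After washing, cells were analysed by flow cytometry. Background mean channel fluorescence of NIH-IGF-1R cells was subtracted to give specific binding. Mean ± SEM, n = 3 independent experiments.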

[8] = biological target: High affinity nerve growth factor receptor (Homo sapiens) (UniProt P04629); test: Binding affinity to human TrkA expressed in mouse NIH/3T3 cells by FACS analysis; assay type: cell-based; settings: NIH3T3; in short: as §2
[9] = biological target: Insulin-like growth factor 1 receptor (Homo sapiens) (UniProt P08069); test: Binding affinity to human IGF1R expressed in mouse NIH/3T3 cells by FACS analysis; assay type: cell-based; settings: NIH3T3
[10] = biological target: Tumor necrosis factor receptor superfamily member 16 (p75NTR, NGFR) (Homo sapiens) (UniProt P08138); test: Binding affinity to human p75 expressed in mouse NIH/3T3 cells by FACS analysis; settings: NIH3T3
Tumor necrosis factor receptor superfamily member 16 (p75NTR, NGFR) (Homo sapiens), sequence (P08138 whole entry, looked up): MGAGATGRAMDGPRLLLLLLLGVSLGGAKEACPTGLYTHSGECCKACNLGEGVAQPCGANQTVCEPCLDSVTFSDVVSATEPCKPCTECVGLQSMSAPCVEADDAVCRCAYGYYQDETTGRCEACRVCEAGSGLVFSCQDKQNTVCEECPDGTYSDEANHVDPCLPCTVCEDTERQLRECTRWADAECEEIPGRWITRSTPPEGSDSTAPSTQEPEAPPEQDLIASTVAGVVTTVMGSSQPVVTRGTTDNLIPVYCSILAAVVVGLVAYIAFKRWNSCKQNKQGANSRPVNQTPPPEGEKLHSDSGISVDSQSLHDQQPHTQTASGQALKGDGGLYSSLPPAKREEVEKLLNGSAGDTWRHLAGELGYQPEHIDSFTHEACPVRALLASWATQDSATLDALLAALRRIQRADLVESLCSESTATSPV

- inhibition [1]: 30%
- inhibition [2]: inactive
- inhibition [3]: inactive
- Activity [4]: 40%
- Activity [5]: inactive
- Activity [6]: inactive
- Activity [7]: Active
- Activity [8]: inactive
- Activity [9]: inactive
SMILES: CN1C(=O)CN([C@@H](CCCCN)C(=O)NCCCCCCCCCCC(=O)N2CCN(c3nc(NCCCC[C@@H]4SC[C@@H]5NC(=O)N[C@@H]54)nc(N4CCN(C(=O)[C@H](CCCCN)N5CC(=O)N(C)[C@@H](CCC(=O)O)C5=O)CC4)n3)CC2)C(=O)[C@@H]1CCC(=O)O
- Activity (NIH3T3): Non-toxic
- Activity [10]: inactive
